# Assay outcomes: PubChem BioAssay, several laboratories
# This is a sample that favours compounds with a hit; in the whole collection about 4.1% have one here.
# MEKK2 mut-MEK5 = signal of MEK5 binding to mutant human MEKK2 PB1 domain. bead flow cytometry, Alexa488-MEK5 binding to MEKK2 mutant. percent response, % at 10 µM. 290,000 tested, 0.35% active; in the data active = percent response above about 24%, passing the limit was not always enough
# FID counter = displaces DNA intercalator in HCV helicase counter-screen | AID 1845 | inhibition, % at 7.9 µM | 290,000 tested, 0.17% active | DNA fluorescent intercalator displacement, fluorescence; in the data active = inhibition above about 37%;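 note: 0% = vehicle and 100% = reference compound; higher means more ethidium bromide displaced from hairpin DNA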
# MEKK3 PB1 HTS = MEKK3-MEK5 PB1 interaction, increase or decrease. AID 1529. Q99759. binding response (% of control), % at 10 µM. 290,000 tested, 1.4% active. bead-based flow cytometry, Alexa488-MEK5 binding to MEKK3; actives lie on both sides; 0 = blocked by unlabeled MEK5, 100 = vehicle;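 active = binding response more than 3 SD above or below the average of its plate-row segment, actives on both sides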;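 note: Alexa488 bead fluorescence after subtracting the streptavidin-only scavenger bead signal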
# Target sequence (Q99759 whole entry, looked up): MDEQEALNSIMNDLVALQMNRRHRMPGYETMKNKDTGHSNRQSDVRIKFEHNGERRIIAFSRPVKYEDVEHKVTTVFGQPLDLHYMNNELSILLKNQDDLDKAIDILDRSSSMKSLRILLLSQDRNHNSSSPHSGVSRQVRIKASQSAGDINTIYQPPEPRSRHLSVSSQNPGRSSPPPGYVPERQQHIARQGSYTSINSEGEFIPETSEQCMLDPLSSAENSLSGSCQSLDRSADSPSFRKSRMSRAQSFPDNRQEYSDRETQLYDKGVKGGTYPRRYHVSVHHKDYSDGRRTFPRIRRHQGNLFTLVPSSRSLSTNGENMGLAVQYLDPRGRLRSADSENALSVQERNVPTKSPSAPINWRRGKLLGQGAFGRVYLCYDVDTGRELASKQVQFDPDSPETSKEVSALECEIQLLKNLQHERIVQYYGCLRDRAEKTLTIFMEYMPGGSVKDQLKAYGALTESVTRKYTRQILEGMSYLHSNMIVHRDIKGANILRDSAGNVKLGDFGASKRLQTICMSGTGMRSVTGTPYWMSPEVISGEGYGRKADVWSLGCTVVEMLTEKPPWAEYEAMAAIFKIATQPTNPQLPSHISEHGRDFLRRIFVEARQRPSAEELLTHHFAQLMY
# HCV NS3 hel inh = blocks Hepatitis C virus NS3 helicase unwinding | inhibition, % at 10.9 µM | AID 1800 | NS3 helicase DNA unwinding, Cy5 molecular beacon fluorescence | 290,000 tested, 0.56% active;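 active = inhibition above the mean of all tested compounds plus 3 SD, set per campaign, cut at about 35% in these data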;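 note: 0% = DMSO wells and 100% = thioflavine S control wells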
#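 System: HCV NS3 helicase fragment; control set: DMSO and thioflavine S; technique: Cy5 fluorescence at 0 and 60 min, beacon hairpin quenching; reagent: beacon DNA duplex substrate plus ATP; replicates: singlicate; schedule: 1 h reaction at 25 °C, ATP-initiated; medium: MOPS buffer pH 6.5 with MgCl2, DTT, Tween20, BSA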
# T cruzi inh = T. cruzi replication inhibition; T. cruzi beta-gal in NIH3T3, luminescence, 90 h; inhibition, % (no concentration beside the values); 300,000 tested, 1.4% active; AID 1885;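 active = mean inhibition across valid replicates above about 55%, limit read from the data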;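 note: signal also drops with host cell toxicity which is not excluded here; 0% = plate median of DMSO wells and 100% = zero luminescence signal; higher percent means less beta-gal luminescence so fewer parasites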
#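 Assay system: NIH/3T3 fibroblasts plus reporter T. cruzi. Amount: NIH/3T3 cells, 5,000 per well. Buffer or medium: DMEM, 2% fetal bovine serum. Doses: compound pinned at 50 nL/well, DMSO. Schedule: ≥90 h infection period, 3 h prior cell attachment. Signal: luminescent β-galactosidase signal after 60 min lysis. Read-out: parasite load inhibition, %.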
# MEKK2 WT-MEK5 = raises or lowers MEK5 binding to wildtype human MEKK2 PB1 domain | Q9Y2U5 | bead flow cytometry, Alexa488-MEK5 binding to MEKK2 WT; actives lie on both sides | binding response (% of control), % at 10 µM | 290,000 tested, 1.1% active | AID 1531; in the data active = binding response below about 67% or above about 130%
# MEKK2wt confirm = raises or lowers MEK5 binding to wildtype human MEKK2, retest; 5,900 tested, 2.4% active; binding response (% of control), % at 10 µM; bead flow cytometry, Alexa488-MEK5 binding to MEKK2 WT; actives lie on both sides; shares compounds with MEKK3 PB1 HTS; AID 1892; in the data active = binding response below about 16% or above about 210%; inactive = in between
# MEKK2mut confirm = signal of MEK5 binding to mutant human MEKK2, retest | shares compounds with MEKK3 PB1 HTS | bead flow cytometry, Alexa488-MEK5 binding to MEKK2 mutant | percent response, % at 10 µM | 5,900 tested, 2% active | AID 1893; in the data active = percent response mostly above about 71%, no sharp cut-off; inactive = mostly below about 38%;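 note: higher means compound restores mutant binding toward wildtype level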
# MEKK3-MEK5 inh = MEKK3-MEK5 PB1 inhibition, single concentration confirmation; shares compounds with MEKK3 PB1 HTS; bead flow cytometry, Alexa488-MEK5 binding to MEKK3; stronger effect = lower value; binding response (% of control), % at 10 µM; 5,900 tested, 1.8% active;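 active = binding response below 72% of control, or above a set upper limit, though filed actives all read lower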;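 note: 100% = DMSO only wells and 0% = binding blocked by excess unlabeled MEK5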
# * hit, by the source's call; u = inconclusive; x = no result shown; ! = a repeat was not active; [ ] = dose if it differs, or a comment.
SMILES,MEKK2 mut-MEK5,FID counter,MEKK3 PB1 HTS,HCV NS3 hel inh,T cruzi inh,MEKK2 WT-MEK5,MEKK2wt confirm,MEKK2mut confirm,MEKK3-MEK5 inh
O=C(NNC(=O)c1ccc(F)cc1F)c1ccc(-n2cnnn2)cc1,7,-5,104,0,2,104,x,x,x
c1ccc(-n2ncc3c(NCCN4CCCCC4)ncnc32)cc1,25*,12,104,-15,-1,113,122,11,104
Cc1cc2oc(=O)c(CC(=O)NCCCO)c(C)c2c2occ(C(C)(C)C)c12,5,-37,101,-7,1,104,x,x,x
CC1CCN(S(=O)(=O)c2ccc(NC(=O)Cc3ccccc3)cc2)CC1,-40,-13,0.0*[inhibitor],-1,13,-5.0*[inhibitor],100,-4,99
COCCNC(=S)N(CCc1c(C)[nH]c2ccc(Cl)cc12)Cc1cccs1,-3,-19,80,-18,52,112,x,x,x
CCCCC(CC)Cn1c(O)c(/C=C2\C=NN=C2c2ccccc2)sc1=S (stereo not drawn),0,1,136*,2,53,103,108,-1,102
COc1cc(OC)cc(C(=O)N2CCC(C(=O)Nc3ccc4c(c3)OCCO4)CC2)c1,1,-29,146*,5,-14,105,104,2,104
COC(=O)c1ccc2c(=O)n(CCCCCC(=O)NCc3ccccc3)c(=O)[nH]c2c1,1,-18,101,-1,6,91,x,x,x
COc1ccc(-n2c(=O)c3ccccc3n(CC(=O)NC3CCCCC3)c2=O)cc1,4,1,124*,5,-3,121,104,2,102
CCc1ccc2c(c1)C(c1ccc(N3CCOCC3)cc1)=NNC(c1ccncc1)=N2,7,-33,148*,-16,59*,131,103,0,104
CC(=O)c1cccc(NC(=O)CCC2CCCC2)c1,-21,-12,2.0*[inhibitor],3,9,2.0*[inhibitor],103,1,101
CCOC(=O)C1=C(C)N=c2s/c(=C/c3ccccc3)c(=O)n2C1c1ccc(OC)c(OC)c1 (stereo not drawn),-9,0,96,-6,37,90,x,x,x
CSc1cccc(NC(=S)N(CCCN2CCCC2)Cc2cccs2)c1,6,4,104,-11,-2,119,x,x,x
Cc1cc([N+](=O)[O-])ccc1NC(=O)CCC(=O)N1CCCCCC1,9,-4,109,4,-3,109,x,x,x
COC(=O)C(C)Sc1nc2c(cnn2-c2ccc(Cl)cc2)c(=O)[nH]1 (stereo not drawn),11,-19,104,-10,-8,105,x,x,x
COc1ccc(OC)c(S(=O)(=O)n2nc(C)cc2C)c1,7,-3,135*,-3,-6,125,95,-1,101
Cc1cc(NC(=O)COc2ccc3ccccc3c2)no1,-1,-5,99,0,-13,99,x,x,x
O=C(CC1C(=O)NCCN1Cc1ccccc1)NCCCOc1cccnc1 (stereo not drawn),3,-17,98,-3,-9,104,x,x,x
Cc1nc2cc(-c3ccc(Cl)cc3)nn2c(NCCN(C)C)c1C,29,27,113,-12,u,148*,132,18,110
NNc1ncnc2scc(-c3ccc(Cl)cc3)c12,-1,-6,98,-11,-6,99,x,x,x
COc1ccc(CC(=O)N2CCN=C2SCc2ccc([N+](=O)[O-])cc2)cc1,3,2,130*,-7,13,118,95,-4,99
CCCc1[nH]n(-c2ccc(F)cc2)c(=O)c1C=Nc1ccc(C)cc1,1,-8,103,-7,12,103,x,x,x
CC12CCC(C(=O)NC3CCCC3)(CC1=O)C2(C)C (stereo not drawn),5,-6,107,-7,7,111,x,x,x
Cc1ccc2c(c1)N(CC(=O)NCCCN1CCCCC1)C(=O)CO2,0,-3,102,1,-4,101,x,x,x
COc1ccc(CNC(=S)Nc2cccc(C)c2C)cc1,-11,-9,78*[inhibitor],-1,-12,82,98,-1,101
SMILES,MEKK2 mut-MEK5,FID counter,MEKK3 PB1 HTS,HCV NS3 hel inh,T cruzi inh,MEKK2 WT-MEK5,MEKK2wt confirm,MEKK2mut confirm,MEKK3-MEK5 inh
CCN(CCNC(=O)c1ccc(C#N)cc1)c1cccc(C)c1,-2,-6,102,13,-4,99,x,x,x
Cc1nn(Cc2cccc(C(=O)O)c2)c(C)c1[N+](=O)[O-],9,2,106,-2,-12,102,x,x,x
Cc1ccc2cc(C#N)c(SCC(=O)N3CCCC3)nc2c1,-11,-18,45*[inhibitor],-4,42,43*[inhibitor],94,-8,95
CN(C)CC/C=C1\c2ccccc2Sc2ccc(Cl)cc21,17,18,72*[inhibitor],-81,31,164*,136,16,99
CNC(=S)N/N=C1\C(=O)c2cccc3cccc1c23,-3,8,95,-9,47,99,x,x,x
CC(C)S(=O)(=O)c1nsc2nc(=O)c(/C=C3\C=Nc4ccccc43)c(N)n12,1,1,129*,18,4,110,94,-1,97
O=[N+]([O-])c1ccc(N/N=C/c2sc(N3CCOCC3)nc2-c2ccccc2)c(S(=O)(=O)Nc2ccc(Cl)cc2)c1,-32,0,11*[inhibitor],9,84*,x,79,-9,82
CCCCc1nc2cc(C(=O)NCc3cc(C)n(C)n3)ccc2o1,6,-32,100,0,-16,103,x,x,x
CCOC(=O)c1sc(NC(=O)CN2C(=O)NC3(CC(C)CC(C)(C)C3)C2=O)c(C(=O)OCC)c1C (stereo not drawn),2,0,108,-5,51,103,x,x,x
c1ccc(-n2ncc3c(NCCN4CCOCC4)ncnc32)cc1,-6,0,93,1,-2,92,x,x,x
Cn1cc(C(=O)N/N=C/C2=C(N3CCOCC3)C(=C/c3ccc([N+](=O)[O-])cc3)/CC2)ccc1=O,x,x,x,x,4,x,x,x,x
CNCCCC12CCC(c3ccccc31)c1ccccc12,7,15,111,-26,22,137*!,106,1,94
